Test results as given in ChEMBL document CHEMBL1155882, “Selective nucleoside triphosphate diphosphohydrolase-2 (NTPDase2) inhibitors: nucleotide mimetics derived from uridine-5'-carboxamide” (J Med Chem, 2008).
pIC50, pKi: −log10 of the molar value.

Columns and labels:
[1] = target: T1, Ectonucleoside triphosphate diphosphohydrolase 3 (Homo sapiens) (UniProt O75355); test: Inhibition of human NTPDase 3 expressed in COS7 cells at 1mM; assay type: cell-based; settings: COS-7
T1 sequence (whole entry): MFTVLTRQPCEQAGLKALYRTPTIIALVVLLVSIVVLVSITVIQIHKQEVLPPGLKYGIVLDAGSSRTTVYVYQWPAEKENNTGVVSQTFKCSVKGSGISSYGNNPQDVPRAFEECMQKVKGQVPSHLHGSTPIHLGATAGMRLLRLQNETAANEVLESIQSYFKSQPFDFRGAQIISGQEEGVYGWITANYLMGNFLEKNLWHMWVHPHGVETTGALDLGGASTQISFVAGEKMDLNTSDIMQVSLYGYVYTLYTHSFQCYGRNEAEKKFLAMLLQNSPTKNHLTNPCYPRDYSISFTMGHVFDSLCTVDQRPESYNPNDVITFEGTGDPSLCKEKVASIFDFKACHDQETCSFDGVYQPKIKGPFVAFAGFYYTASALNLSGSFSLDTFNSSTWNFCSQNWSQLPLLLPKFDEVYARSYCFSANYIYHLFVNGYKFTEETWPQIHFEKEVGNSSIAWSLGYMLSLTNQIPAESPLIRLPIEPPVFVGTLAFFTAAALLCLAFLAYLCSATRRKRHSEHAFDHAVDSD
Summary of the method: (§1)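 NTPDase2 membranes come from stably transfected HEK 293 cells; NTPDase3 and NTPDase8 are transiently expressed in COS-7 cells as crude protein extracts. Buffer is 140 mM NaCl, 5 mM KCl, 1 mM MgCl2, 2 mM CaCl2, 10 mM HEPES pH 7.4, with 400 μM ATP, 37 °C, 10 min, stopped at 99 °C. Products are read by capillary electrophoresis (UV 210 nm, UMP internal standard).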

[2] = target: T2, Ectonucleoside triphosphate diphosphohydrolase 8 (Homo sapiens) (UniProt Q5MY95); test: Inhibition of human NTPDase 8 expressed in COS7 cells at 1mM; assay type: cell-based; settings: COS-7
T2 sequence (whole entry): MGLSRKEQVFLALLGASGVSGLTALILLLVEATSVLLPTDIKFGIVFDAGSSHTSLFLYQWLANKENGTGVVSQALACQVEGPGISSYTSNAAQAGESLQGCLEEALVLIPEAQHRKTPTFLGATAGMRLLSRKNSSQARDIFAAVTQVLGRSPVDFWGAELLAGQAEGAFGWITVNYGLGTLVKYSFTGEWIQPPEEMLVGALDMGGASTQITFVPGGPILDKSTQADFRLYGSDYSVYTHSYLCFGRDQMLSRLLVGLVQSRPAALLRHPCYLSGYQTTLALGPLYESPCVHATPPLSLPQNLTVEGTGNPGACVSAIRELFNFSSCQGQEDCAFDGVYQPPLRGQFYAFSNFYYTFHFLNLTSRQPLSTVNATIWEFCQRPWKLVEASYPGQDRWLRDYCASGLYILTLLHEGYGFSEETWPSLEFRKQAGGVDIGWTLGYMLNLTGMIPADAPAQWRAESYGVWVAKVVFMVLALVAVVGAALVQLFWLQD
Summary of the method: (§2)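 Transiently transfected COS-7 cell protein extract expressing human enzyme. 1 mM test compound with 400 μM ATP in HEPES 10 mM pH 7.4 buffer (NaCl, KCl, 1 mM MgCl2, 2 mM CaCl2), 37 °C for 10 min. Stopped at 99 °C for 5 min. Products measured by capillary electrophoresis, UV 210 nm, with UMP internal standard. Triplicates in two experiments; empty-pcDNA3 membrane control.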

P2Y purinoceptor 4 [3] = target: T3, P2Y purinoceptor 4 (Homo sapiens, UniProt P51582); test: Antagonist activity at human P2Y4 receptor expressed in human 1321N1 cells assessed as inhibition of UTP-induced intracellular calcium mobilization at 100 uM by FLUOstar plate reader; assay type: functional, cell-based
Summary of the method: (§3)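 Human 1321N1 astrocytoma cells express human P2Y2 or P2Y4, or rat P2Y6. Cells are loaded with Fura-2 AM and preincubated with compound at 100 μM. Inhibition of agonist-induced intracellular calcium release is read as Fura-2 fluorescence. The agonist is UTP for P2Y2 and P2Y4, and UDP for P2Y6.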

[4] = target: P2Y purinoceptor 6 (Rattus norvegicus) (UniProt Q63371); test: Antagonist activity at rat P2Y6 receptor expressed in human 1321N1 cells assessed as inhibition of UDP-induced intracellular calcium mobilization at 100 uM by NOVOstar plate reader; assay type: functional, cell-based; summary of the method: as §3
[5] = target: T4, Ectonucleoside triphosphate diphosphohydrolase 2 (Homo sapiens) (UniProt Q9Y5L3); test: Inhibition of human NTPDase 2 expressed in HEK293 cells at 1mM; assay type: cell-based
T4 sequence (whole entry): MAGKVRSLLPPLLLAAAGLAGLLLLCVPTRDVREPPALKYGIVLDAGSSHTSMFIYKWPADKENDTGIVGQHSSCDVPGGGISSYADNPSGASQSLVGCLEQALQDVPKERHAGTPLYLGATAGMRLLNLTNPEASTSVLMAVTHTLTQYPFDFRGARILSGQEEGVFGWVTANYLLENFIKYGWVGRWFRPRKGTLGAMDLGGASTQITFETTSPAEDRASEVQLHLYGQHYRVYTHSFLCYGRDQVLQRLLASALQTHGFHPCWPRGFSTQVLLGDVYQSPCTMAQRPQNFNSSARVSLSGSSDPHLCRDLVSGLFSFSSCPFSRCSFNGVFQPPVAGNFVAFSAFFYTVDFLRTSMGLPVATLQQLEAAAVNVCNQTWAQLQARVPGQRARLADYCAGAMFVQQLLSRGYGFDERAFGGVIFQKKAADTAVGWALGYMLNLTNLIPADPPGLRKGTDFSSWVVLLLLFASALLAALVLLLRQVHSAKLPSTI
Summary of the method: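 Membranes from HEK 293 cells stably expressing human NTPDase2 (geneticin selection), prepared by differential and sucrose-gradient centrifugation. 1 mM test compound with 400 μM ATP in 10 mM HEPES pH 7.4 saline (1 mM MgCl2, 2 mM CaCl2), 37 °C for 10 min. Heat-stopped at 99 °C. Nucleotides separated by capillary electrophoresis, UV 210 nm, UMP internal standard. Triplicates, two experiments.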

[6] = target: T5, Ectonucleoside triphosphate diphosphohydrolase 1 (Homo sapiens) (UniProt P49961); test: Inhibition of human NTPDase 1 expressed in COS7 cells at 1mM; assay type: cell-based; settings: COS-7; summary of the method: as §2
T5 sequence (whole entry): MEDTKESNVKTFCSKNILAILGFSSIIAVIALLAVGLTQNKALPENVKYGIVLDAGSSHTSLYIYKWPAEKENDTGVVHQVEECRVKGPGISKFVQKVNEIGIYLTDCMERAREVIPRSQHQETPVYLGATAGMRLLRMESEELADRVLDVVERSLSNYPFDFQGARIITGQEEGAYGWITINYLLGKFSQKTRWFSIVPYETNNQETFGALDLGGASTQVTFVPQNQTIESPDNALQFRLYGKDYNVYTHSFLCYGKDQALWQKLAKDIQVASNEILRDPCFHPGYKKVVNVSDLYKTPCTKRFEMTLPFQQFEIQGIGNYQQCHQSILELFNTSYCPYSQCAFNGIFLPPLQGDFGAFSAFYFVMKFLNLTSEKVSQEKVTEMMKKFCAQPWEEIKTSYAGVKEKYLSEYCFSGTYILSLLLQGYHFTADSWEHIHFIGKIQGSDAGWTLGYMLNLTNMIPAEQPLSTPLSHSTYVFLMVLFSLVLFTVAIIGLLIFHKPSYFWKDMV

P2Y purinoceptor 2 [7] = target: T6, P2Y purinoceptor 2 (Homo sapiens, UniProt P41231); test: Antagonist activity at human P2Y2 receptor expressed in human 1321N1 cells assessed as inhibition of UTP-induced intracellular calcium mobilization at 100 uM by FLUOstar plate reader; assay type: functional, cell-based; summary of the method: as §3
[8] = target: T7, Ectonucleoside triphosphate diphosphohydrolase 2 (Homo sapiens, UniProt Q9Y5L3); test: Inhibition of human NTPDase 2 expressed in HEK293 cells assessed as residual activity by capillary electrophoresis; assay type: cell-based; summary of the method: as §1
T7 sequence (Q9Y5L3 whole entry): T4 sequence (whole entry)

[9] = target: T8, Ectonucleoside triphosphate diphosphohydrolase 8 (Homo sapiens, UniProt Q5MY95); test: Inhibition of human NTPDase 8 expressed in COS7 cells; assay type: cell-based, COS-7; summary of the method: as §1
T8 sequence (Q5MY95 whole entry): T2 sequence (whole entry)

[10] = Inhibition of rat NTPDase 3
P2Y purinoceptor 4 [11] = target: T3, P2Y purinoceptor 4; test: Antagonist activity at human P2Y4 receptor expressed in human 1321N1 cells assessed as inhibition of UTP-induced receptor activation at 100 uM relative to UTP; assay type: functional, cell-based; set-up: scale not given: the % may be the effect or the level left; summary of the method: as §3
P2Y purinoceptor 2 [12] = target: T6, P2Y purinoceptor 2; test: Antagonist activity at human P2Y2 receptor expressed in human 1321N1 cells assessed as inhibition of UTP and ATP-induced receptor activation at 100 uM relative to UTP; assay type: functional, cell-based; set-up: scale not given: the % may be the effect or the level left; summary of the method: as §3
[13] = target: P2Y purinoceptor 6 (Rattus norvegicus) (UniProt Q63371); test: Antagonist activity at rat P2Y6 receptor expressed in human 1321N1 cells assessed as inhibition of UDP-induced receptor activation at 100 uM relative to UDP; assay type: functional, cell-based; set-up: scale not given: the % may be the effect or the level left; summary of the method: as §3
[14] = Chemical stability in 0.001 N aqueous sodium hydroxide at pH 11 by LC-MS analysis; assay type: physicochemical; settings: buffer
Summary of the method: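 Compound from a 2 mM aqueous stock (20 mM NH4OAc) is diluted 10 μL into 990 μL of 0.001 N NaOH (pH 11). It is incubated 2 or 24 h at 37 °C and analysed by C18 LC–ESI-MS, with detection limit about 0.1 μg/mL.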

[15] = Stability in simulated artificial gastric juice after 24 hrs by LC-MS analysis; assay type: physicochemical; settings: simulated gi fluid

Chain of P2Y purinoceptor 6 (Rattus norvegicus) (Q63371 whole entry): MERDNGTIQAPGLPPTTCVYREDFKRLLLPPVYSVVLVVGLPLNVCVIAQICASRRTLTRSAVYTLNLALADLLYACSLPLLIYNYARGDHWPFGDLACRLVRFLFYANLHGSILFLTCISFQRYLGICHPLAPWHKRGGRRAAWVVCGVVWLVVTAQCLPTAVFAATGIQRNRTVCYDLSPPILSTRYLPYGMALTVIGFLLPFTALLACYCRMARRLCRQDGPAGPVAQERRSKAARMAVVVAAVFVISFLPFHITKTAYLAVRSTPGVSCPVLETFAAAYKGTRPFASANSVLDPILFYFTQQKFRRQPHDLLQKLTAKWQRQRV
T3 sequence (P51582 whole entry): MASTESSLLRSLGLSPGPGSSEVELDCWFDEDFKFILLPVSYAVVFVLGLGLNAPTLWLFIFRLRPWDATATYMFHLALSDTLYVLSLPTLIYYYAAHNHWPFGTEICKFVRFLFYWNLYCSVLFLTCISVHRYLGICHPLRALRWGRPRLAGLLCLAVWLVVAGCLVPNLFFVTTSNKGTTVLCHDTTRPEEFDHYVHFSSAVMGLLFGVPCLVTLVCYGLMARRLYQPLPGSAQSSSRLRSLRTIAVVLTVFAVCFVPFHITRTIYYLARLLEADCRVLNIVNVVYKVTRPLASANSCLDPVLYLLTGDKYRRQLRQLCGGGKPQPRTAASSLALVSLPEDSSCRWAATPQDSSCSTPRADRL
T6 sequence (P41231 whole entry): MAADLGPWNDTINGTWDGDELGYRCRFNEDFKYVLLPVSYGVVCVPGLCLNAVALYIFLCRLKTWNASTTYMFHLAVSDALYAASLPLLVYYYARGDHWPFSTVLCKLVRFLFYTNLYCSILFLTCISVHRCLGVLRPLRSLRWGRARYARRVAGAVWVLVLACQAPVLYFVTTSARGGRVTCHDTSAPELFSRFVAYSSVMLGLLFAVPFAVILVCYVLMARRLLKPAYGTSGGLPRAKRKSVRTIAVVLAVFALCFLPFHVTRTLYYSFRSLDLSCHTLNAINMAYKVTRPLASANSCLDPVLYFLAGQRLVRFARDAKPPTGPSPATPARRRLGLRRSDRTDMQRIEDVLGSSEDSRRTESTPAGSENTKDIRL

inhibition [2] | inhibition [5] | inhibition [6] | inhibition (P2Y purinoceptor 2 [7]) | Compound | inhibition [1] | inhibition (P2Y purinoceptor 4 [3]) | inhibition [4] | pIC50 [8] | pKi [9] | pKi [10] | Activity (P2Y purinoceptor 4 [11]) | Activity (P2Y purinoceptor 2 [12]) | Activity [13] | Stability [14] | Stability [15]
0% | 0% | 0% | – | CCOP(=O)(Cc1ccc(NC(=O)CNC(=O)[C@H]2O[C@@H](n3cnc4c(N)ncnc43)[C@H](O)[C@@H]2O)cc1)OCC | 0% | 7% | 6% | – | – | – | – | – | – | – | –
0% | – | 0% | -7% | CCOP(=O)(CCNC(=O)CNC(=O)[C@H]1O[C@@H](n2ccc(=O)[nH]c2=O)[C@H](O)[C@@H]1O)OCC | 22% | 8% | 9% | – | – | – | – | – | – | – | –
– | – | – | – | CCN(CC)c1ncnc2c1ncn2[C@@H]1O[C@H](COP(=O)(O)OP(=O)(O)C(Br)(Br)P(=O)(O)O)[C@@H](O)[C@H]1O | – | – | – | – | < 4.00 | 3.95 | – | – | – | – | –
0% | 0% | 0% | 29% | CCOP(=O)(CNC(=O)CCNC(=O)[C@H]1O[C@@H](n2cnc3c(N)ncnc32)[C@H](O)[C@@H]1O)OCC | 0% | – | – | – | – | – | – | – | – | – | –

Compound | inhibition [2] | inhibition [5] | inhibition [6] | inhibition (P2Y purinoceptor 2 [7]) | inhibition [1] | inhibition (P2Y purinoceptor 4 [3]) | inhibition [4] | pIC50 [8] | pKi [9] | pKi [10] | Activity (P2Y purinoceptor 4 [11]) | Activity (P2Y purinoceptor 2 [12]) | Activity [13] | Stability [14] | Stability [15]
CCOP(=O)(CNC(=O)CCCNC(=O)[C@H]1O[C@@H](n2ccc(=O)[nH]c2=O)[C@H](O)[C@@H]1O)OCC | 0% | – | 45% | – | 0% | 21% | -3% | 4.00 | – | – | – | – | – | – | –
CCOP(=O)(CNC(=O)CNC(=O)[C@H]1O[C@@H](n2ccc(=O)[nH]c2=O)[C@H](O)[C@@H]1O)OCC | 0% | – | – | – | 0% | 38% | 17% | 3.43 | – | – | 46% | 58% | 12% | – | –
CCOP(=O)(Cc1ccc(NC(=O)CCCNC(=O)[C@H]2O[C@@H](n3ccc(=O)[nH]c3=O)[C@H](O)[C@@H]2O)cc1)OCC | – | – | – | 6% | 48% | 7% | -8% | – | – | – | – | – | – | Stable | Stable
